According to ChEMBL document CHEMBL1121879, “In vitro activity of 2-alkyl-3-hydroxy-1,4-naphthoquinones against Theileria parva” (1981):
≈ marks a conversion by molar mass, not a printed value.

Tested on: Theileria parva
Test: In vitro concentration required to reduce the proportion of schizont infected cells in the culture to 50% of that of untreated control in the 48 hr incubation period
Assay type: functional
Details: read-out: ED50 (the source's name)
Outline: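 T. parva-infected cell cultures were exposed to fourfold serial dilutions of each drug for 48 h, and the proportion of schizont-infected cells was compared with untreated controls. ED50 was expressed in mg/L, with at least two tests per compound.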

Row | Compound | EC50 [µg/mL]
1 | O=C1C(=O)c2ccccc2C(O)=C1NC(=O)C1CCCCC1 | > 10
2 | O=C1C(=O)c2ccccc2C(O)=C1C1CC2CCC1C2 (centres undefined) | 0.06 (≈ 0.224 µM)
3 | O=C1C(=O)c2ccccc2C(O)=C1C1CC1 | 10 (≈ 46.7 µM)
4 | O=C1C(=O)c2ccccc2C(O)=C1SC1CCCCC1 | 6.5 (≈ 22.5 µM)
5 | O=C1C(O)=C(C2C=CCCC2)C(=O)c2ccccc21 (centres undefined) | 1.5 (≈ 5.9 µM)
6 | O=C1C(=O)c2ccccc2C(O)=C1C1CCCCCCC1 | 0.007 (≈ 0.0246 µM)
7 | O=C1C(O)=C(CCCCCCCCCCC2=C(O)C(=O)c3ccccc3C2=O)C(=O)c2ccccc21 | 10 (≈ 20.6 µM)
8 | O=C1C(=O)c2ccccc2C(O)=C1c1ccccc1 | > 10
9 | COc1ccc2c(c1)C(=O)C(C1CCCCCC1)=C(O)C2=O | > 10
10 | O=C1C(=O)c2ccccc2C(O)=C1C1CCCCCCCCCCC1 | 0.09 (≈ 0.264 µM)
11 | O=C1C(O)=C(CCCCCC2=C(O)C(=O)c3ccccc3C2=O)C(=O)c2ccccc21 | > 10
12 | O=C1C(O)=C(C2CCC(C3CCCCC3)CC2)C(=O)c2ccccc21 (centres undefined) | 0.006 (≈ 0.0177 µM)
13 | O=C1C(O)=C(CCCCCCCCC2=C(O)C(=O)c3ccccc3C2=O)C(=O)c2ccccc21 | 1 (≈ 2.18 µM)
14 | O=C1C(=O)c2ccccc2C(O)=C1C1CCCOC1 (centres undefined) | 6.8 (≈ 26.3 µM)
15 | O=C1C(=O)c2ccccc2C(O)=C1C1CCC1 | 10 (≈ 43.8 µM)
16 | O=C1C(=O)c2ccccc2C(O)=C1C1CCCC1 | 3.7 (≈ 15.3 µM)
17 | O=C1C(O)=C(CCCCCCC2=C(O)C(=O)c3ccccc3C2=O)C(=O)c2ccccc21 | > 10

Results, then the molecule that gave them:

Row | EC50 [µg/mL] | Compound
18 | 0.01 (≈ 0.0242 µM) | CCCCCCCCCCCCCCCCCC1=C(O)C(=O)c2ccccc2C1=O
19 | 0.06 (≈ 0.192 µM) | O=C1C(=O)c2ccccc2C(O)=C1CCCCC1CCCCC1
20 | 0.08 (≈ 0.281 µM) | O=C1C(=O)c2ccccc2C(O)=C1CCC1CCCCC1
21 | > 10 | NC1=C(CC2CCCCC2)C(=O)c2ccccc2C1=O
22 | > 10 | O=C1C(Cl)=C(CC2CCCCC2)C(=O)c2ccccc21
23 | 0.03 (≈ 0.111 µM) | O=C1C(=O)c2ccccc2C(O)=C1CC1CCCCC1
24 | 0.006 (≈ 0.0162 µM) | CCCCCCCCCCCCCCC1=C(O)C(=O)c2ccccc2C1=O
25 | 0.05 (≈ 0.146 µM) | CCCCCCCCCCCCC1=C(O)C(=O)c2ccccc2C1=O
26 | 1 (≈ 3.2 µM) | CC(=O)OC1=C(CC2CCCCC2)C(=O)c2ccccc2C1=O
27 | > 10 | O=C1C(=O)c2ccccc2C(O)=C1CSC1CCCCC1
28 | 0.006 (≈ 0.0168 µM) | CCCCCCCCCCCCCC1=C(O)C(=O)c2ccccc2C1=O
29 | 0.06 (≈ 0.201 µM) | O=C1C(=O)c2ccccc2C(O)=C1CCCC1CCCCC1
30 | 0.01 (≈ 0.0251 µM) | CCCCCCCCCCCCCCCCC1=C(O)C(=O)c2ccccc2C1=O
31 | 0.05 (≈ 0.141 µM) | O=C1C(=O)c2ccccc2C(O)=C1CCCCCCCC1CCCCC1
32 | 0.01 (≈ 0.026 µM) | CCCCCCCCCCCCCCCC1=C(O)C(=O)c2ccccc2C1=O
33 | > 10 | O=C1C(O)=C(NCC2CCCCC2)C(=O)c2ccccc21
34 | 0.03 (≈ 0.0919 µM) | O=C1C(=O)c2ccccc2C(O)=C1CCCCCC1CCCCC1
35 | 0.01 (≈ 0.037 µM) | O=C1C(=O)c2ccccc2C(O)=C1C1CCCCCC1
36 | 0.13 (≈ 0.433 µM) | CCCCCCCCCC1=C(O)C(=O)c2ccccc2C1=O
37 | 1 (≈ 4.09 µM) | CCCCCC1=C(O)C(=O)c2ccccc2C1=O
38 | 0.06 (≈ 0.163 µM) | O=C1C(O)=C(CCCCCCCCC2CCCCC2)C(=O)c2ccccc21 [MENOCTONE]
39 | 0.006 (≈ 0.0234 µM) | O=C1C(O)=C(C2CCCCC2)C(=O)c2ccccc21 [PARVAQUONE]
